# Results taken from ChEMBL document CHEMBL1143440, “Tetrakis-azaaromatic quaternary ammonium salts: novel subtype-selective antagonists at neuronal nicotinic receptors that mediate nicotine-evoked dopamine release” (Bioorg Med Chem Lett, 2008).
# Key:
# [1] = Inhibition of nAChR-mediated nicotine-evoked [3H]DA release in superfused rat striatal slices
# In short: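 Superfused rat striatal slices, [3H]DA overflow evoked by 10 μM S(-)-nicotine after 36 min analogue pre-exposure, superfusion continued 36 min. Full concentration range 1 nM to 10 μM. IC50 from iterative nonlinear least-squares curve fitting; 4–5 independent experiments, each in duplicate.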
# [2] = species: Rattus norvegicus; experiment: Inhibition of nAChR-mediated nicotine-evoked [3H]DA release in superfused rat striatal slices at 100 nM
# In short: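 Rat striatal slices, preloaded with [3H]DA, superfused 36 min with or without 100 nM analogue, then 36 min more with 10 μM S(-)-nicotine added. Inhibition expressed as percent of the nicotine-evoked [3H]DA overflow without analogue. At least three independent experiments, each in duplicate.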
# [3] = molecular target: Neuronal acetylcholine receptor; alpha4/beta2 (Rattus norvegicus) (UniProt P09483+P12390); experiment: Displacement of [3H]nicotine from alpha4beta2 nAChR in rat brain membrane at 100 nM; assay type: cell membranes
# In short: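 Whole rat brain membranes, [3H]nicotine binding at 3 nM radioligand; nonspecific binding defined with 10 μM […]. Analogue tested at a 100 nM probe concentration. Inhibition expressed as percent of radioligand binding without analogue. At least three independent experiments, each in duplicate.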
# [4] = molecular target: Neuronal acetylcholine receptor subunit alpha-7 (Rattus norvegicus) (UniProt Q05941); experiment: Displacement of [3H]methyllycaconitine from alpha7 nAChR in rat brain membrane at 100 nM; assay type: cell membranes
# In short: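 Whole rat brain membranes, [3H]MLA binding at 2.5 nM radioligand; nonspecific binding defined with 10 μM nicotine. Analogue tested at a 100 nM probe concentration. Inhibition expressed as percent of radioligand binding without analogue. At least three independent experiments, each in duplicate.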
# [5] = molecular target: Neuronal acetylcholine receptor subunit alpha-7 (Rattus norvegicus, UniProt Q05941); experiment: Displacement of [3H]methyllycaconitine from alpha7 nAChR in rat brain membrane; assay type: cell membranes
# Chain of Neuronal acetylcholine receptor subunit alpha-7 (Q05941 whole entry): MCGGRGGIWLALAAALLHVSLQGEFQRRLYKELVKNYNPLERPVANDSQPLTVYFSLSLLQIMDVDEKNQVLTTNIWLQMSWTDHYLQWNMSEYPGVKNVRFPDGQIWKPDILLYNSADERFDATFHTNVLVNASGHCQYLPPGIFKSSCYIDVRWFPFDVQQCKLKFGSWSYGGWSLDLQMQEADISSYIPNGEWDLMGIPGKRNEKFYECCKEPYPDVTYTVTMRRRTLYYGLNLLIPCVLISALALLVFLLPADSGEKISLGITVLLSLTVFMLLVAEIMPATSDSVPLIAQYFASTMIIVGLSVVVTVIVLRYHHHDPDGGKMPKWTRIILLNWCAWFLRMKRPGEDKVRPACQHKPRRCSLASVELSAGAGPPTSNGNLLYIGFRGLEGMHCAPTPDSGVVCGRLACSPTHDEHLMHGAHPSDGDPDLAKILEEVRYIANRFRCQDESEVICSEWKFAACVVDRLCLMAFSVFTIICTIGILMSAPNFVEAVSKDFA
# Chain of Neuronal acetylcholine receptor subunit alpha-7 (Rattus norvegicus) (Q05941 whole entry): as above
SMILES,IC50 [1],inhibition [2],Activity [3],Activity [4],Ki [5]
OCCCc1ccc[n+](CCCCCc2cc(CCCCC[n+]3cccc(CCCO)c3)c(CCCCC[n+]3cccc(CCCO)c3)cc2CCCCC[n+]2cccc(CCCO)c2)c1,3.38 nM,64%,9.6%,20%,
c1ccc(-c2ccc[n+](CCCCCc3cc(CCCCC[n+]4cccc(-c5ccccc5)c4)c(CCCCC[n+]4cccc(-c5ccccc5)c4)cc3CCCCC[n+]3cccc(-c4ccccc4)c3)c2)cc1,,19%,6.6%,33%,
Cc1cc(C)c[n+](CCCC#Cc2cc(C#CCCC[n+]3cc(C)cc(C)c3)c(C#CCCC[n+]3cc(C)cc(C)c3)cc2C#CCCC[n+]2cc(C)cc(C)c2)c1,,12%,0%,3.9%,
Cc1cc[n+](CCCCCc2cc(CCCCC[n+]3ccc(C)c(C)c3)c(CCCCC[n+]3ccc(C)c(C)c3)cc2CCCCC[n+]2ccc(C)c(C)c2)cc1C,,36%,0.5%,18%,
Cc1cc[n+](CCCCCc2cc(CCCCC[n+]3ccc(C)cc3)c(CCCCC[n+]3ccc(C)cc3)cc2CCCCC[n+]2ccc(C)cc2)cc1,,46%,12%,8%,
c1ccc(Cc2ccc[n+](CCCCCc3cc(CCCCC[n+]4cccc(Cc5ccccc5)c4)c(CCCCC[n+]4cccc(Cc5ccccc5)c4)cc3CCCCC[n+]3cccc(Cc4ccccc4)c3)c2)cc1,28 nM,54%,13%,16%,
Cc1cc(C)c[n+](CCCCCc2cc(CCCCC[n+]3cc(C)cc(C)c3)c(CCCCC[n+]3cc(C)cc(C)c3)cc2CCCCC[n+]2cc(C)cc(C)c2)c1,,45%,3.7%,15%,
C(#Cc1cc(C#CCCC[n+]2cccc(Cc3ccccc3)c2)c(C#CCCC[n+]2cccc(Cc3ccccc3)c2)cc1C#CCCC[n+]1cccc(Cc2ccccc2)c1)CCC[n+]1cccc(Cc2ccccc2)c1,,17%,2.9%,53%,
C(#Cc1cc(C#CCCC[n+]2ccc3ccccc3c2)c(C#CCCC[n+]2ccc3ccccc3c2)cc1C#CCCC[n+]1ccc2ccccc2c1)CCC[n+]1ccc2ccccc2c1,,39%,0%,4.9%,
Cc1ccc[n+](CCCCCCCCCCCC[n+]2cccc(C)c2)c1,2 nM,,,,> 100000 nM
Cc1ccc[n+](CCCCCc2cc(CCCCC[n+]3cccc(C)c3)c(CCCCC[n+]3cccc(C)c3)cc2CCCCC[n+]2cccc(C)c2)c1,,8%,12%,12%,
Cc1cc[n+](CCCC#Cc2cc(C#CCCC[n+]3ccc(C)cc3)c(C#CCCC[n+]3ccc(C)cc3)cc2C#CCCC[n+]2ccc(C)cc2)cc1,,35%,24%,3%,
CN1CCC[C@H]1c1ccc[n+](CCCCCc2cc(CCCCC[n+]3cccc([C@@H]4CCCN4C)c3)c(CCCCC[n+]3cccc([C@@H]4CCCN4C)c3)cc2CCCCC[n+]2cccc([C@@H]3CCCN3C)c2)c1,,43%,7.4%,26%,
Cc1ccc[n+](CCCC#Cc2cc(C#CCCC[n+]3cccc(C)c3)cc(C#CCCC[n+]3cccc(C)c3)c2)c1,0.2 nM,40%,10%,0%,
c1c(CCCCC[n+]2ccc3c(c2)CCCC3)c(CCCCC[n+]2ccc3c(c2)CCCC3)cc(CCCCC[n+]2ccc3c(c2)CCCC3)c1CCCCC[n+]1ccc2c(c1)CCCC2,,27%,0.9%,27%,
c1ccc2c[n+](CCCCCc3cc(CCCCC[n+]4ccc5ccccc5c4)c(CCCCC[n+]4ccc5ccccc5c4)cc3CCCCC[n+]3ccc4ccccc4c3)ccc2c1,56 nM,63%,6.5%,24%,
OCCCc1ccc[n+](CCCC#Cc2cc(C#CCCC[n+]3cccc(CCCO)c3)c(C#CCCC[n+]3cccc(CCCO)c3)cc2C#CCCC[n+]2cccc(CCCO)c2)c1,,41%,0%,5.7%,
Cc1cc[n+](CCCC#Cc2cc(C#CCCC[n+]3ccc(C)c(C)c3)c(C#CCCC[n+]3ccc(C)c(C)c3)cc2C#CCCC[n+]2ccc(C)c(C)c2)cc1C,,17%,9.8%,0.6%,
Cc1ccc[n+](CCCC#Cc2cc(C#CCCC[n+]3cccc(C)c3)c(C#CCCC[n+]3cccc(C)c3)cc2C#CCCC[n+]2cccc(C)c2)c1,,16%,11%,18%,
C(#Cc1cc(C#CCCC[n+]2ccc3c(c2)CCCC3)c(C#CCCC[n+]2ccc3c(c2)CCCC3)cc1C#CCCC[n+]1ccc2c(c1)CCCC2)CCC[n+]1ccc2c(c1)CCCC2,,24%,9.7%,17%,
CN1CCC[C@H]1c1ccc[n+](CCCC#Cc2cc(C#CCCC[n+]3cccc([C@@H]4CCCN4C)c3)c(C#CCCC[n+]3cccc([C@@H]4CCCN4C)c3)cc2C#CCCC[n+]2cccc([C@@H]3CCCN3C)c2)c1,,31%,38%,15%,
C(#Cc1cc(C#CCCC[n+]2cccc(-c3ccccc3)c2)c(C#CCCC[n+]2cccc(-c3ccccc3)c2)cc1C#CCCC[n+]1cccc(-c2ccccc2)c1)CCC[n+]1cccc(-c2ccccc2)c1,,37%,0.3%,53%,
